# Experimental data gathered from unrelated publications.
# Protocols differ between the studies behind these lines.
# Medium: plasma
SMILES,host,route,dose,notes,Tmax [h]
COc1ccc2c(Cc3ccccc3F)c3n(c(=O)c2c1OC)CCc1cc2c(cc1-3)OCO2,rat,oral,5 mg/kg,,2.66
N#Cc1ccc(Nc2nc(N)cc(Oc3c(F)cc(-c4ccc(C#N)cc4)cc3F)n2)cc1,Sprague-Dawley rat,oral,5 mg/kg,,4
Cc1cc(Nc2ccc(C(F)(F)F)nc2)n2nc(C(C)(F)F)nc2n1,rat,oral,200 mg/kg,,12
C=CC(=O)N1CC2CC(n3nc(-c4ccc(C(=O)Nc5ccccn5)cc4)c4c(N)ncnc43)CC2C1 (centres unmarked),male Wistar rat,oral,300 mg/kg,,4
CCc1cc(C(=O)NC)c2nccc(N3CCc4c(cc(Cn5ccnc5)cc4-c4cn(C)nc4C(F)(F)F)C3=O)c2c1,male Sprague-Dawley rat,oral,50 mg/kg,,1.7
O=C(O)CCS(=O)(=O)O,male Sprague-Dawley rat,intravenous,10 mg/kg,,0.083
N#Cc1[nH]nnc1-c1csc(-c2ccc(Cl)cc2)n1,male Sprague-Dawley rat,oral,10 mg/kg,,1
O=C(Nc1cc(F)c(F)c(F)c1)c1ccc(F)c(S(=O)(=O)NCc2cccc(B(O)O)c2)c1,male Sprague-Dawley rat,intravenous,2 mg/kg,,0.08
CCOC(=O)[C@@]12C[C@@H]1[C@@H](n1ccc3c(NC)nc(C#Cc4ccc(Cl)s4)nc31)[C@H](O)[C@@H]2O,male Sprague-Dawley rat,oral,10 mg/kg,,1.17
CC(C)(O)[C@H]1CC[C@H](Nc2ccc3ncc(-c4cccc(C(F)(F)F)c4)n3n2)CC1,female Sprague-Dawley rat,oral,40 mg/kg,,1
COc1cc(/C=C/C(=O)CC(=O)/C=C/c2ccc(O)c(OC)c2)ccc1O,male Sprague-Dawley rat,oral,100 mg/kg,,0.167
Cc1c(-c2ccccc2)cccc1N1C(=O)c2cc(CN[C@H](C(=O)O)C(C)O)c(OCc3cccc(C#N)c3)cc2C1=O (some centres unmarked),Sprague-Dawley rat,intravenous,5 mg/kg,,0.08
N#Cc1[nH]nnc1-c1cccc(OCc2cc(C(F)(F)F)ccc2C(F)(F)F)c1,male Sprague-Dawley rat,oral,10 mg/kg,,1.3
COc1nc(-c2cc(C)c(N[C@@H](C)c3cc(F)cc(F)c3)nn2)ccc1-n1cnc(C)c1,male Sprague-Dawley rat,intravenous,1 mg/kg,single dose,0.083
CCc1cc(OC)c2nccc(N3CCc4c(cc(Cn5ccnc5)cc4-c4cn(C)nc4C(F)(F)F)C3=O)c2c1,male Sprague-Dawley rat,oral,50 mg/kg,,1.7
Oc1c(Br)cc(Cl)c2cccnc12,Sprague-Dawley rat,subcutaneous,10 mg/kg,,1.2
COCCOC(=O)C1=C(C)NC(C)=C(C(=O)OC(C)C)C1c1cccc([N+](=O)[O-])c1 (centres unmarked),male Sprague-Dawley rat,oral,12 mg/kg,,0.33
